What all share (format): cell-based, human
The test system of assay [1] is androgen-dependent LNCaP PC cells. Description: Cell viability. Particulars: Homo sapiens, 96 h.
Assay [2] has as its system castration-resistant DU-145 PC cells. The assay is described as follows: Cell viability. Particulars: DU-145, 96 hours, CellTiter Blue. (Resazurin is reduced to fluorescent resorufin, in cell work by metabolically active cells.)
The test system of assay [3] is castration-resistant PC-3 PC cells. The assay is described as follows: Cell viability. Particulars: Homo sapiens, 96 h.
The next assay concerns PSA expression. The assay is described as follows: PSA expression by Western blot in LNCaP expressing AR-V7. The conditions noted are these: LNCaP stably expressing AR-V7, 10μM, 24 hrs. The method, boiled down: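 Cells were lysed in 1x SDS sample buffer (1 × 10^7 cells/ml) and boiled 5 min. PSA and AR levels were assessed by SDS-PAGE and Western blot.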
(Immunoblotting shows a protein as a band on a membrane.)

Assay [4] relates to LNCaP expressing both wild-type and constitutively active AR splice variant AR-V7. The assay is described as follows: Cell viability. The conditions noted are these: LNCaP AR-V7, 96 hours, CellTiter Blue, XLfit.
Assay [5] relates to AR transcriptional activity. The assay is described as follows: AR luciferase reporter assay in LNCaP expressing AR-V7. The conditions noted are these: LNCaP stably expressing AR-V7, luciferase, 8 hrs. On the technique in general: Reporter assays use an easily measured gene product as a stand-in for the process of interest.
The subject of assay [6] is AR transcriptional activity. The assay is described as follows: AR luciferase reporter assay in LNCaP with R1881. Particulars: R1881 2.5nM, 8 hrs.

On to `O=C(c1cc(Cc2n[nH]c(=O)c3ccccc23)ccc1F)N1CCN(C(=O)C2CC2)CC1` [Olaparib, reference compound], for which the figures for the IC20 in assay [1] (read-out: ED20) and in assay [3] (read-out: ED20) were 0.7 µM and 0.9 µM, respectively. In addition, the IC50 in assay [1] (read-out: ED50) turned out to be 20.4 µM; in assay [3] (read-out: ED50) it was 9.3 µM. Also, the IC70 in assay [1] (read-out: ED70) was 163 µM; in assay [3] (read-out: ED70), 39 µM. Moreover, the IC90 worked out at 4450 µM in assay [1] (read-out: ED90) and 384 µM in assay [3] (read-out: ED90). The ED20 in assay [2] was 1.2 µM; in assay [4], 7.3 µM. The ED50 in assay [2] stood at 7.4 µM; in assay [4], 61.9 µM. Besides, the ED70 in assay [2] is 22.0 µM; in assay [4], 228.7 µM. Further, the ED90 in assay [2] was 125.8 µM; in assay [4], 1835 µM. In addition, the “effect on PSA expression” value in the assay on PSA expression was “negligible inhibitory effect”. Besides, the “effect on AR transcriptional activity” value in assay [5] is listed as “negligible inhibitory effect”. Moreover, the “effect on R1881-mediated AR transcriptional activity” value in assay [6] is “only weak inhibitory effects”.

Source of the values: PMC6702078 (Biochemical pharmacology, 2019).
